Test results published in article PMC4368043 (ACS Chemical Neuroscience, 2014).
Entries after “also recorded” stand apart in the source; their conditions may differ.

What was measured:
Plasma stability assay = format: in vitro ADME; details: male, C57BL/6, mouse
Outline: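 Plasma from male C57BL/6 mice, diluted 1:1 with PBS and warmed to 37 °C. Test compound added to 1 μM final and incubated 3 h at 37 °C with shaking. Zero-time and end samples quenched in 5:1 acetonitrile:water and centrifuged. Indomethacin added as internal standard. Quantified by LC-MS/MS in MRM mode; % remaining at 3 h.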

H4 cells = assay: Cell viability assay, thapsigargin as stressor; format: cell-based, human; details: 7.5 μM thapsigargin; for EC50: read-out: H4 EC50 ± SEM, cytoprotection, dose-response; for cytoprotective activity against thapsigargin-induced cell death (in words): H4 cells
Outline: (§1)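 Cells plated overnight at 37 °C, 5% CO2 in phenol red-free DMEM with 2% FBS (SH-SY5Y 4 × 10^4, H4 2.5 × 10^3 cells/well). Test compound in dose–response for 2 h, then thapsigargin 7.5 μM final for 18 h at 37 °C. Read by MTS absorbance at 490 nm. Viability % = background-subtracted (cell-free medium) relative to DMSO-only, no-thapsigargin wells. EC50 from dose–response curves. ≥3 repeats, mean ± SEM.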

SH-SY5Y cells = assay: Cell viability assay, thapsigargin as stressor; format: cell-based, human; details: 7.5 μM thapsigargin; for EC50: read-out: SH-SY5Y EC50 ± SEM, cytoprotection, dose-response; for cytoprotective activity against thapsigargin-induced cell death (in words): SH-SY5Y cells
Outline: as §1

[1] = Microsomal stability assay; format: in vitro ADME; details: mouse, pooled mouse liver microsomes
Outline: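 Pooled mouse liver microsomes (1 μg/μL protein) preincubated 10 min at 37 °C with test compound (4 μM final). Started with NADPH (2 mM final) and incubated 1 h at 37 °C with shaking. Zero-time and end samples quenched in 5:1 acetonitrile:water and centrifuged. Indomethacin added as internal standard. Quantified by triple-quadrupole LC-MS/MS in MRM mode; % remaining at 1 h.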

p38 MAPK [2] = assay: Activity of p38 MAPK pathway, H4-CHOP-luciferase reporter cells; format: cell-based, human
Outline: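 H4 cells stably carrying pFR-Luc and pFA-CHOP plasmids, 1000 cells/well, grown 24 h in 10% FBS DMEM, then switched to phenol red-free DMEM with 2% FBS. Test compound for 1 h at 37 °C (10 μM with thapsigargin or CDDO-IM; 20 μM with MG132; 50 μM with ionomycin). Read by Steady-Glo luminescence. RLU % = background-subtracted (compound-only wells) relative to inducer-only wells. ≥3 repeats, mean ± SEM, one-way ANOVA.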

JNK = assay: Immunoblotting of thapsigargin-induced phospho-JNK in H4 cells; format: cell-based, human; details: compound 25 μM and 5 μM 2 h, then 20 μM thapsigargin 1 h, immunoblot
Outline: (§2)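 H4 cells, 2.5 × 10^6 per 10 cm dish, grown overnight in phenol red-free DMEM with 2% FBS, then serum-starved 2 h. Test compound at 25 or 5 μM for 2 h, then thapsigargin 20 μM for 1 h. Lysed in RIPA buffer with protease and phosphatase inhibitors; protein measured by BCA. 50 μg run on 4–12% Bis-Tris SDS-PAGE and transferred to PVDF. Probed for phospho-p38, p38, phospho-JNK and JNK; HRP secondaries, ECL detection.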

p38 MAPK [3] = assay: Immunoblotting of thapsigargin-induced phospho-p38 MAPK in H4 cells; format: cell-based, human; details: compound 25 μM and 5 μM 2 h, then 20 μM thapsigargin 1 h, immunoblot
Outline: as §2

[4] = system: panel of 46 receptors, ion channels, and transporters; assay: NIMH PDSP off-target panel; format: binding

SMILES	remaining at 3 h, 1 μM (Plasma stability assay) [%]	EC50 (H4 cells) [µM]	EC50 (SH-SY5Y cells) [µM]	remaining at 1 h, 4 μM [1] [%]	cytoprotective activity against thapsigargin-induced cell death (in words) (SH-SY5Y cells)	also measured
CC1(C)CC(=O)C2=C(C1)Nc1cc(C(F)(F)F)ccc1NC2c1ccc(N2CCCC2)cc1 (centres unmarked) [4ee, 3,3-Dimethyl-11-(4-(pyrrolidin-1-yl)phenyl)-7-(trifluoromethyl)-2,3,4,5,10,11-hexahydro-1H-dibenzo[b,e][1,4]diazepin-1-one]	98.8 ± 3.7	18.8 ± 2.77	14 ± 0.18	1.8 ± 0.4		
CC1(C)CC(=O)C2=C(C1)Nc1cc(C(F)(F)F)ccc1NC2c1ccc(N2CCCCC2)cc1 (centres unmarked) [4ff, 3,3-Dimethyl-11-(4-(piperidin-1-yl)phenyl)-7-(trifluoromethyl)-2,3,4,5,10,11-hexahydro-1H-dibenzo[b,e][1,4]diazepin-1-one]	≥ 100	19.5 ± 2.15	16 ± 0.82	4.7 ± 1.7		
CCN(CC)c1ccc(C2Nc3ccc(C(=O)c4ccccc4)cc3NC3=C2C(=O)CC(C)(C)C3)cc1 (centres unmarked) [4hh, 7-Benzoyl-11-(4-(diethylamino)phenyl)-3,3-dimethyl-2,3,4,5,10,11-hexahydro-1H-dibenzo[b,e][1,4]diazepin-1-one]	≥ 100			7.9 ± 6.3	very strong cytoprotective activity	p38 activation initiated by CDDO-IM (CHOP-luciferase RLU) (p38 MAPK [2]; 10 μM compound 1 h, CDDO-IM 600 nM 18 h): reduced p38 activation; p38 activation initiated by thapsigargin (CHOP-luciferase RLU) (p38 MAPK [2]; 10 μM compound 1 h, thapsigargin 20 nM 18 h): reduced p38 activation; p38 activity stimulated by MG132 (CHOP-luciferase RLU) (p38 MAPK [2]; 20 μM compound 1 h, MG132 740 nM 18 h): had no effect; p38 activation initiated by ionomycin (CHOP-luciferase RLU) (p38 MAPK [2]; 50 μM compound 1 h, ionomycin 120 nM 18 h): reduced p38 activation; calcium regulator-induced p38 MAPK activation (p38 MAPK [2]; H4-CHOP-luciferase reporter cells, inducers that disrupt calcium homeostasis): moderate inhibition; also recorded: inhibits; JNK activity (phosphorylation) in response to thapsigargin (JNK): significantly reduced; p38 activity (phosphorylation) in response to thapsigargin (p38 MAPK [3]): significantly reduced; off-target interactions in PDSP panel [4]: No significant off-target interactions were detected
CC1(C)CC(=O)C2=C(C1)Nc1cc(C(=O)c3ccccc3)ccc1NC2c1ccc(N2CCCCC2)cc1 (centres unmarked) [4jj, 7-Benzoyl-3,3-dimethyl-11-(4-(piperidin-1-yl)phenyl)-2,3,4,5,10,11-hexahydro-1H-dibenzo[b,e][1,4]diazepin-1-one]	≥ 100			12.9 ± 1.6		
CC1(C)CC(=O)C2=C(C1)Nc1cc(C(=O)c3ccccc3)ccc1NC2c1ccc(O)cc1 (centres unmarked) [4ll, 7-Benzoyl-11-(4-hydroxyphenyl)-3,3-dimethyl-2,3,4,5,10,11-hexahydro-1H-dibenzo[b,e] [1,4]diazepin-1-one]					devoid of cytoprotective activity	cytoprotective activity against thapsigargin-induced cell death (in words) (H4 cells): devoid of cytoprotective activity
CC1(C)CC(=O)C2=C(C1)Nc1cc(C(=O)c3ccccc3)ccc1NC2c1ccsc1 (centres unmarked) [4mm, 7-Benzoyl-3,3-dimethyl-11-(thiophen-3-yl)-2,3,4,5,10,11-hexahydro-1H-dibenzo[b,e] [1,4]diazepin-1-one]					devoid of cytoprotective activity; also recorded: does not	cytoprotective activity against thapsigargin-induced cell death (in words) (H4 cells): devoid of cytoprotective activity; JNK activity (phosphorylation) in response to thapsigargin (JNK): had no effect; p38 activity (phosphorylation) in response to thapsigargin (p38 MAPK [3]): had no effect
CN(C)c1ccc(C2Nc3ccc(Br)cc3NC3=C2C(=O)CC(C)(C)C3)cc1 (centres unmarked) [4s, 7-Bromo-11-(4-(dimethylamino)phenyl)-3,3-dimethyl-2,3,4,5,10,11-hexahydro-1H-dibenzo [b,e][1,4]diazepin-1-one]		12.9 ± 0.92				
CC1(C)CC(=O)C2=C(C1)Nc1cc(Br)ccc1NC2c1ccc(N2CCCC2)cc1 (centres unmarked) [4t, 7-Bromo-3,3-dimethyl-11-(4-(pyrrolidin-1-yl)phenyl)-2,3,4,5,10,11-hexahydro-1H-dibenzo [b,e][1,4]diazepin-1-one]	≥ 100		14.6 ± 1.61	0.1 ± 0.1		
CCCCN(CCCC)c1ccc(C2Nc3ccc(Br)cc3NC3=C2C(=O)CC(C)(C)C3)cc1 (centres unmarked) [4w, 7-Bromo-11-(4-(dibutylamino)phenyl)-3,3-dimethyl-2,3,4,5,10,11-hexahydro-1H-dibenzo [b,e][1,4]diazepin-1-one]		13.1 ± 2.53			but not in SH-SY5Y cells	
CCN(CC)c1ccc(C2Nc3ccc(-c4ccccc4)cc3NC3=C2C(=O)CC(C)(C)C3)cc1 (centres unmarked) [4y, 11-(4-(Diethylamino)phenyl)-3,3-dimethyl-7-phenyl-2,3,4,5,10,11-hexahydro-1H-dibenzo [b,e][1,4]diazepin-1-one]	97.9 ± 5.7			1.8 ± 2.1		
